Results: ChEMBL document CHEMBL1134363 (J Med Chem, 2001)

Assays:
[1] = target: T1, Adrenergic receptor alpha-1 (Rattus norvegicus, UniProt P15823+P23944+P43140); experiment: In vitro binding affinity against alpha-1 adrenergic receptor of rat in presence of [3H]-prazosin radioligand; format: protein assay
T1 sequence (P15823 whole entry): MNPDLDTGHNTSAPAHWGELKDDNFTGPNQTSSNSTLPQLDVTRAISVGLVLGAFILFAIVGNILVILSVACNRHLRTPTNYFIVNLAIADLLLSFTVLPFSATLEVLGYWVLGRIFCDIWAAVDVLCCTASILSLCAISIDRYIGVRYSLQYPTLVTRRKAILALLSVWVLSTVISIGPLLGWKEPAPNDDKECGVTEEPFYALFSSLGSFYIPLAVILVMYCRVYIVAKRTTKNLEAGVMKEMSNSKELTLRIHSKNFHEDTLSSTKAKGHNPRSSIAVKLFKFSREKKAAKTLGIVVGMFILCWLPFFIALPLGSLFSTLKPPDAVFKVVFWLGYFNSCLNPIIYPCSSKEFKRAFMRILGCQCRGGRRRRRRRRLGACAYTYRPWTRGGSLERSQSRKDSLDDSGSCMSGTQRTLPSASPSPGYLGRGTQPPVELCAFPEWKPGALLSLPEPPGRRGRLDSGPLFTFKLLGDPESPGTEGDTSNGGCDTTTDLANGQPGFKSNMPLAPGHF
T1 sequence (P23944 whole entry): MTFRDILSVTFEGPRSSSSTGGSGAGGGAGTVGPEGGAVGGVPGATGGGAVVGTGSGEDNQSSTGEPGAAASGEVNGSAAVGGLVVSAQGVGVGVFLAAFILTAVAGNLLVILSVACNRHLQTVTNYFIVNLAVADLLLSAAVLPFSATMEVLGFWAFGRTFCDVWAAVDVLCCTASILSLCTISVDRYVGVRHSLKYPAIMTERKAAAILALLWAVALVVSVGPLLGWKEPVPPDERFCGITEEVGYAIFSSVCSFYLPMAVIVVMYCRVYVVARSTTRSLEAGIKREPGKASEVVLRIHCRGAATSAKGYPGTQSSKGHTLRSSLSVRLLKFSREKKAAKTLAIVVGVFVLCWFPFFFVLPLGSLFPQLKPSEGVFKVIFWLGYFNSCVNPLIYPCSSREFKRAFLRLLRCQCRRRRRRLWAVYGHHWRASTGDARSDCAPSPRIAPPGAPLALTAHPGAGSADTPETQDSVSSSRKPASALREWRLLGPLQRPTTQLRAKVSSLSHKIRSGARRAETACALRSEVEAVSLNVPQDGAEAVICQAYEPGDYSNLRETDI
T1 sequence (P43140 whole entry): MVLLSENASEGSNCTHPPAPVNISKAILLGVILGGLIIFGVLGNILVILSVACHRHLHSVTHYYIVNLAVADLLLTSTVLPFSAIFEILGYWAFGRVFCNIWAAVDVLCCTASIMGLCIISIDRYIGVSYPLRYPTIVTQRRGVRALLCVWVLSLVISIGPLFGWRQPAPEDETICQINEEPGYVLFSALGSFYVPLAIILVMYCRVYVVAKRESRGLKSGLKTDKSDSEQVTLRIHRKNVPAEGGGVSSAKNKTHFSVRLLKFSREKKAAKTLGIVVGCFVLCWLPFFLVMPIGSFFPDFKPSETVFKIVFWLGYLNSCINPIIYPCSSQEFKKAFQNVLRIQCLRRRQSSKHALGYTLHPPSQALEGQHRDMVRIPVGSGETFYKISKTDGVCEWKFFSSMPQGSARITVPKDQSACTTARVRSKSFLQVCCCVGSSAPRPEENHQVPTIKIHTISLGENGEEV

[2] = target: T2, Alpha-2A adrenergic receptor (Homo sapiens, UniProt P08913); experiment: Binding affinity for human alpha-2 adrenergic receptor expressed in CHO cell; format: cell-based
T2 sequence (P08913 whole entry): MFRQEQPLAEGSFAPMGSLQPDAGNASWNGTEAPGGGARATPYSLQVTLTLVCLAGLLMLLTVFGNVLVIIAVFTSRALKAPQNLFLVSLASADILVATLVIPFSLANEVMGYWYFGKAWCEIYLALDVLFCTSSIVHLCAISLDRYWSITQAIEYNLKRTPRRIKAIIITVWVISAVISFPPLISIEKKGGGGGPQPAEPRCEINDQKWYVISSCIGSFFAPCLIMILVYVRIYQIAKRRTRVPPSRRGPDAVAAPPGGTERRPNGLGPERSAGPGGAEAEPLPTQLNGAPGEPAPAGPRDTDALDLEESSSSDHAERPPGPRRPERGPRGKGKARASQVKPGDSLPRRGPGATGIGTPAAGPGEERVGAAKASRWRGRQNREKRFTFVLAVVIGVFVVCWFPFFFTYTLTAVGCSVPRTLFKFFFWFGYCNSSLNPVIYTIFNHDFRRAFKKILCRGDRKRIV

[3] = target: T3, Adrenergic receptor alpha-2 (Rattus norvegicus, UniProt P22086+P19328+P22909); experiment: In vitro binding affinity against alpha-2 adrenergic receptor of rat in presence of [3H]-RX 821002 radioligand; format: protein assay
T3 sequence (P22086 whole entry): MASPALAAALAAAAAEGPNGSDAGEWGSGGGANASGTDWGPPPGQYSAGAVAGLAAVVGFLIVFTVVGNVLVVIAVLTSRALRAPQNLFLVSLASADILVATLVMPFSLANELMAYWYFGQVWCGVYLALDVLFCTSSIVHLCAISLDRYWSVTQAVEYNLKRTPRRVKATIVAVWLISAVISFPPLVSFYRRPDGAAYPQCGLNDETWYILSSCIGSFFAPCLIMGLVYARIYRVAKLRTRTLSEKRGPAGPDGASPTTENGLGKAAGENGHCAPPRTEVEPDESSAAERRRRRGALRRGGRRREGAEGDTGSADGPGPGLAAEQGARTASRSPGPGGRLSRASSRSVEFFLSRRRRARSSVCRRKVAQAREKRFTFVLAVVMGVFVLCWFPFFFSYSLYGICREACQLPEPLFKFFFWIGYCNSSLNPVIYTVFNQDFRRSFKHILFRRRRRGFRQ
T3 sequence (P19328 whole entry): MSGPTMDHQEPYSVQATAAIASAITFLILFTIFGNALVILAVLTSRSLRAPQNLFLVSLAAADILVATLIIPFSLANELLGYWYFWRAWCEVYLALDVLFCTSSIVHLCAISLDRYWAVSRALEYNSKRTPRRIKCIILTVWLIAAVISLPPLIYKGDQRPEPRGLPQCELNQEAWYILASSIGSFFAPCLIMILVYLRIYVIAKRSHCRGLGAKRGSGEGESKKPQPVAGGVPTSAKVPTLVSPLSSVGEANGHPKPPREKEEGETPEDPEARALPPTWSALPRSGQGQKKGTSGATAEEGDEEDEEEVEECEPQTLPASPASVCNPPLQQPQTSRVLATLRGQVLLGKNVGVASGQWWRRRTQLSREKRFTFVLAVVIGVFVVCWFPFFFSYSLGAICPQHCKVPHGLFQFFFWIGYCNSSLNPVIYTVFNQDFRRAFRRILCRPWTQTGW
T3 sequence (P22909 whole entry): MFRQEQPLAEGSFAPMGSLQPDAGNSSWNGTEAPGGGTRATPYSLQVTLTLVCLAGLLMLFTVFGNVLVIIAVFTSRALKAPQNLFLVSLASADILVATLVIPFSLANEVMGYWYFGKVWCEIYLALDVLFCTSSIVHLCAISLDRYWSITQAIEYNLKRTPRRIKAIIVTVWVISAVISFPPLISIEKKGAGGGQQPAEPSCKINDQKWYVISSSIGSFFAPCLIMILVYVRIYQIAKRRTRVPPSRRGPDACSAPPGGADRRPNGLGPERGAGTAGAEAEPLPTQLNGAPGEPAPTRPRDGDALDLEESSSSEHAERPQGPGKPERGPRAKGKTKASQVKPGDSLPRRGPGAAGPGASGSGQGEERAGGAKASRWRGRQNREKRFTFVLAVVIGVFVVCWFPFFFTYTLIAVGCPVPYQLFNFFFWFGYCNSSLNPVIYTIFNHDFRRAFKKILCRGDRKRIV

[4] = target: Sodium-dependent serotonin transporter (Rattus norvegicus, UniProt P31652); experiment: In vitro binding affinity was determined against serotonin reuptake site of rat in presence of [3H]paroxetine radioligand
Sodium-dependent serotonin transporter, sequence (P31652 whole entry): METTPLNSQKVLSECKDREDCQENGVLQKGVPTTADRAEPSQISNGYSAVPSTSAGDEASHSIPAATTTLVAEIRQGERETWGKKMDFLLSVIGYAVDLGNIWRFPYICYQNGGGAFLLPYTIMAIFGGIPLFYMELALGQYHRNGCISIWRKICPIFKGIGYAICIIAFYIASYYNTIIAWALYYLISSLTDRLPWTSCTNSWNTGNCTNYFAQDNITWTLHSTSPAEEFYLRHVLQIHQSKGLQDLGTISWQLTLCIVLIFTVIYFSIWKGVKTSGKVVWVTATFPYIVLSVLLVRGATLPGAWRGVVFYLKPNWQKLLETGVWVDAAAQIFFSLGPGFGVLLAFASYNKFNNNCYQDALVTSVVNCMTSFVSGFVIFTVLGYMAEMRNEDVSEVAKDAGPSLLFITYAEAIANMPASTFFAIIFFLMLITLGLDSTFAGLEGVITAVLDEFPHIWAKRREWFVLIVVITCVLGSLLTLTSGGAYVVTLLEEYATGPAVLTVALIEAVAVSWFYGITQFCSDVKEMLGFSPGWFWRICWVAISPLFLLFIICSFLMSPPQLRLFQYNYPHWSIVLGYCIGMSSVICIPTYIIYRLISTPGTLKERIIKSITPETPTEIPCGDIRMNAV

[5] = target: T4, Alpha-2A adrenergic receptor (Homo sapiens) (UniProt P08913); experiment: Antagonistic activity as [35S]GTP gamma-S binding at alpha-2a adrenergic receptor expressed in CHO cells; format: functional, cell-based
T4 sequence (whole entry): T2 sequence (P08913 whole entry)
In short: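 Membranes (40 μg/mL) from CHO cells stably expressing human α2A receptor, preincubated 30 min at room temperature with drug in 20 mM HEPES pH 7.4, 100 mM NaCl, 3 μM GDP, 3 mM MgCl2; 0.2 nM [35S]GTPγS added, 60 min room temperature, NA 10 μM as agonist. Nonspecific: 10 μM GTPγS. Filtration, scintillation counting; pKB from IC50 corrected for agonist concentration/EC50.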

[6] = target: Norepinephrine transporter (Rattus norvegicus, UniProt Q9WTR4); experiment: In vitro binding affinity was determined against NA (noradrenaline) reuptake site of rat in presence of [3H]nisoxetine radioligand
Norepinephrine transporter, sequence (Q9WTR4 whole entry): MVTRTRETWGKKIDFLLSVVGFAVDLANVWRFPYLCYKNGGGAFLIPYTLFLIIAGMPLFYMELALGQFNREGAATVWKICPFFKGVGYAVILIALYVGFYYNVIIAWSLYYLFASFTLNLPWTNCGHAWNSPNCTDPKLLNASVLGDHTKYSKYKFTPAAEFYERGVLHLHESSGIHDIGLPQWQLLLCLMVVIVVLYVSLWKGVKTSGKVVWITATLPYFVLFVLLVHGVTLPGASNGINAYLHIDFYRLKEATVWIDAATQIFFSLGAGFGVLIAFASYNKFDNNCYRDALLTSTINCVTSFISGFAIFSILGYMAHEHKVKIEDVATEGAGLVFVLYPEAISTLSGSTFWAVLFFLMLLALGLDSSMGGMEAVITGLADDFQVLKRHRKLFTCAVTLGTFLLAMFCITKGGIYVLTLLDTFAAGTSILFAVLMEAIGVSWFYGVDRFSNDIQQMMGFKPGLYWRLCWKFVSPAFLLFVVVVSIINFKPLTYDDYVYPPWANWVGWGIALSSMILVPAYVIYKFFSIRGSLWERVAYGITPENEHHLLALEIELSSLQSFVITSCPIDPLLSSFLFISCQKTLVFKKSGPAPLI

Structure (SMILES)	Log Ki [1]	Ki [2] [nM]	Log Ki [3]	Ki [4] [nM]	pKB [5]	Ki [6] [nM]
Fc1ccc2c(c1)C=C(CC1CN=CN1)CC2 (stereo not drawn)	-6.6	158	-6.7	1.58	6.7	50.1
C1=NC[C@H](C[C@]23CCc4ccccc4C2C3)N1 (stereo partly drawn)	-5.9	63.1	-7.3	50.1	6.8	794
Clc1cccc2c1C=C(CC1CN=CN1)CC2 (stereo not drawn)	-6.4	31.6	-7.6	20	7.6	50.1
CNCCC(Oc1ccc(C(F)(F)F)cc1)c1ccccc1 (stereo not drawn)					7.4	
Clc1cccc2ccc(CC3CN=CN3)cc12 (stereo not drawn)	-6.4	25.1	-7.5	31.6	7.5	20
CCC1(c2cnc[nH]2)Cc2ccccc2C1 [ATIPAMEZOLE]		3.16		> 3160		> 10000
CN[C@H](CC(C)C)C(=O)N[C@H]1C(=O)N[C@@H](CC(N)=O)C(=O)N[C@H]2C(=O)N[C@H]3C(=O)N[C@H](C(=O)N[C@H](C(=O)O)c4cc(O)cc(O)c4-c4cc3ccc4O)[C@H](O)c3ccc(c(Cl)c3)Oc3cc2cc(c3O[C@@H]2O[C@H](CO)[C@@H](O)[C@H](O)[C@H]2O[C@H]2C[C@](C)(N)[C@H](O)[C@H](C)O2)Oc2ccc(cc2Cl)[C@H]1O [VANCOMYCIN]	-6		-6.9	50.1	6.7	15.8
C1=NC[C@@H](C2C[C@@]23CCc2ccccc2C3)N1 (stereo partly drawn)	-6.3	3.16	-8.2	2	8.2	100
C1=NCC(CC2Cc3ccccc3C2)N1 (stereo not drawn)	-6.3	3.98	-8.7	63.1	8.1	39.8
C1=NC[C@]2(CC[C@@H]3Cc4ccccc4C[C@H]3C2)N1 (relative stereo)	-6.1	1.26	-8	15.8	8.2	200
CCC1(c2c[nH]cn2)Cc2ccccc2C1 [ATIPAMEZOLE]	-5.7				8.9	
C[C@@]1(C[C@H]2CN=CN2)CCc2ccccc2C1	-5.7		-6.6	31.6		63.1
Fc1cccc2c1C=C(CC1CN=CN1)CC2 (stereo not drawn)	-6.3	39.8	-7.4	79.4	6.8	126
C[C@@]1(C[C@@H]2CN=CN2)CCc2ccccc2C1	-6		-7.1	10		200
CC1(C)CC(CC2CN=CN2)=Cc2ccccc21 (stereo not drawn)	-6.1		-6	> 10000		39.8
C1=C(CC2=NCCN2)CCc2ccccc21 [NAPAMEZOLE]	-7		-8.5	200		> 1000
Cc1cccc2c1C=C(CC1CN=CN1)CC2 (stereo not drawn)	-6.2		-6.8	12.6		1000
NC1=NC(CC2=Cc3ccccc3CC2)CN1 (stereo not drawn)	-7.2		-6.5	39.8		79.4
CC1(CC2=Cc3ccccc3CC2)CN=CN1 (stereo not drawn)	-5.9		-6.1	63.1		316
C1=NCC(CC2=Cc3ccccc3C2)N1 (stereo not drawn)	-5.9		-7.8	79.4		31.6
C1=NCC(Cc2cc3cc(-c4ccccc4)ccc3o2)N1 (stereo not drawn)	< -5.5		< -5	> 10000		158
C1=NCC2(CC3(Cc4ccccc4C3)C2)N1	-5.3		-6.2	6310		> 10000
C1=NC[C@@H](C2CC23Cc2ccccc2C3)N1 (stereo partly drawn)	-5.2		-7.1	398		316
